# Laboratory results taken from ChEMBL document CHEMBL3112470, “Design and synthesis of N₁-aryl-benzimidazoles 2-substituted as novel HIV-1 non-nucleoside reverse transcriptase inhibitors” (Bioorg Med Chem, 2014).
# Activity calls are given as the source filed them. The rule behind the calls is not given here.
# Molecular target: Human immunodeficiency virus type 1 reverse transcriptase (Human immunodeficiency virus 1, UniProt Q72547)
# Assay: Inhibition of GST-tagged recombinant wild type HIV-1 reverse transcriptase p66/p51 RNA-dependent DNA polymerase activity expressed in Escherichia coli JM109 using dTTP as substrate after 40 mins by spectrofluorometric analysis
# Conditions: not given
row,SMILES,IC50 [µM]
1,Cc1cc(C)cc(S(=O)(=O)n2c(SCC(=O)Nc3ccccc3Br)nc3ccc(Cl)cc32)c1,63.5
2,COC(=O)c1ccc(NC(=O)CSc2nc3ccc(Cl)cc3n2Cc2cc(C)cc(C)c2)c(Cl)c1,> 227
3,Cc1cc(C)cc(S(=O)(=O)n2c(SCC(=O)Nc3ccccc3[N+](=O)[O-])nc3ccccc32)c1,100
4,Cc1cc(C)cc(Cn2c(SCC(=O)Nc3ccc(S(C)(=O)=O)cc3Cl)nc3ccccc32)c1,1.93
5,COC(=O)c1ccc(NC(=O)CSc2nc3ccccc3n2Cc2cc(C)cc(C)c2)c(Cl)c1,40.3
6,COC(=O)c1ccc(NC(=O)CSc2nc3ccc(Cl)cc3n2S(=O)(=O)c2cc(C)cc(C)c2)c(Cl)c1,37.6
7,Cc1cc(C)cc(Cn2c(SCC(=O)Nc3ccc(S(N)(=O)=O)cc3Cl)nc3ccccc32)c1,1.02
8,Cc1cc(C)cc(Cn2c(SCC(=O)Nc3ccccc3Cl)nc3ccc(Cl)cc32)c1,> 255
9,Cc1cc(C)cc(Cn2c(SCC(=O)Nc3ccccc3Br)nc3ccc(Cl)cc32)c1,> 233
10,Cc1cc(C)cc(S(=O)(=O)n2c(SCC(=O)Nc3ccccc3Br)nc3ccccc32)c1,0.18
11,Cc1cc(C)cc(S(=O)(=O)n2c(SCC(=O)Nc3ccc(S(N)(=O)=O)cc3Cl)nc3ccccc32)c1,18.5
12,Cc1cc(C)cc(S(=O)(=O)n2c(=S)[nH]c3ccc(Cl)cc32)c1,1.76

# System: Human immunodeficiency virus 1
# Assay: Antiviral activity against NNRTI-resistant HIV-1 RES056 harboring reverse transcriptase K103N/Y181C double mutant
# Assay type: functional, organism-based
# Conditions: not given
# How it was run: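 MT-4 cells were infected with virus at about 100 times the CCID50 per ml of cell suspension and mixed with serial compound dilutions. They were incubated 5 days at 37 °C, then viable cells were counted. EC50 is the concentration that reduces virus-induced cytopathic effect by 50%. Cytotoxicity was measured in parallel in MT-4 cells.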
row,SMILES,Activity
1,Cc1cc(C)cc(Cn2c(=S)[nH]c3ccc(Cl)cc32)c1,inactive
2,Cc1cc(C)cc(S(=O)(=O)n2c(SCC(=O)Nc3ccccc3Br)nc3ccc(Cl)cc32)c1,inactive
3,COC(=O)c1ccc(NC(=O)CSc2nc3ccc(Cl)cc3n2Cc2cc(C)cc(C)c2)c(Cl)c1,inactive
4,Cc1cc(C)cc(S(=O)(=O)n2c(SCC(=O)Nc3ccccc3[N+](=O)[O-])nc3ccccc32)c1,inactive
5,Cc1cc(C)cc(Cn2c(SCC(=O)Nc3ccc(S(C)(=O)=O)cc3Cl)nc3ccccc32)c1,inactive
6,COC(=O)c1ccc(NC(=O)CSc2nc3ccccc3n2Cc2cc(C)cc(C)c2)c(Cl)c1,inactive
7,COC(=O)c1ccc(NC(=O)CSc2nc3ccc(Cl)cc3n2S(=O)(=O)c2cc(C)cc(C)c2)c(Cl)c1,inactive
8,Cc1cc(C)cc(Cn2c(SCC(=O)Nc3ccc(S(N)(=O)=O)cc3Cl)nc3ccccc32)c1,inactive
9,Cc1cc(C)cc(Cn2c(SCC(=O)Nc3ccccc3Cl)nc3ccc(Cl)cc32)c1,inactive
10,Cc1cc(C)cc(Cn2c(SCC(=O)Nc3ccccc3Br)nc3ccc(Cl)cc32)c1,inactive
11,Cc1cc(C)cc(S(=O)(=O)n2c(SCC(=O)Nc3ccccc3Br)nc3ccccc32)c1,inactive
12,Cc1cc(C)cc(S(=O)(=O)n2c(SCC(=O)Nc3ccc(S(N)(=O)=O)cc3Cl)nc3ccccc32)c1,inactive
13,Cc1cc(C)cc(S(=O)(=O)n2c(=S)[nH]c3ccc(Cl)cc32)c1,inactive

# System: Human immunodeficiency virus 1
# Assay: Antiviral activity against HIV-1 3B infected in human MT4 cells assessed as inhibition of virus-induced cytopathic effect after 5 days
# Assay type: functional, organism-based
# Conditions: Human immunodeficiency virus 1, 3B, MT4, 120 h
# How it was run: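 MT-4 cells infected with HIV-1 IIIB at ~100 times the CCID50 per ml, mixed 1:1 with serial compound dilutions, incubated at 37 °C for 5 days. Viable cell number then determined. EC50 = concentration reducing virus-induced cytopathicity by 50%.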
row,SMILES,EC50 [nM]
1,Cc1cc(C)cc(S(=O)(=O)n2c(SCC(=O)Nc3ccccc3Br)nc3ccc(Cl)cc32)c1,3860
2,O=C1Nc2ccc(Cl)cc2[C@@](C#CC2CC2)(C(F)(F)F)O1 [EFAVIRENZ],6
3,COC(=O)c1ccc(NC(=O)CSc2nc3ccc(Cl)cc3n2Cc2cc(C)cc(C)c2)c(Cl)c1,> 105000
4,Cc1cc(C)cc(S(=O)(=O)n2c(SCC(=O)Nc3ccccc3[N+](=O)[O-])nc3ccccc32)c1,40
5,Cc1cc(C)cc(Cn2c(SCC(=O)Nc3ccc(S(C)(=O)=O)cc3Cl)nc3ccccc32)c1,540
6,COC(=O)c1ccc(NC(=O)CSc2nc3ccccc3n2Cc2cc(C)cc(C)c2)c(Cl)c1,6030
7,COC(=O)c1ccc(NC(=O)CSc2nc3ccc(Cl)cc3n2S(=O)(=O)c2cc(C)cc(C)c2)c(Cl)c1,4820
8,Cc1cc(C)cc(Cn2c(SCC(=O)Nc3ccc(S(N)(=O)=O)cc3Cl)nc3ccccc32)c1,210
9,Cc1cc(C)cc(Cn2c(SCC(=O)Nc3ccccc3Cl)nc3ccc(Cl)cc32)c1,19600
10,Cc1cc(C)cc(Cn2c(SCC(=O)Nc3ccccc3Br)nc3ccc(Cl)cc32)c1,32500
11,Cc1cc(C)cc(S(=O)(=O)n2c(SCC(=O)Nc3ccccc3Br)nc3ccccc32)c1,60
12,Cc1cc(C)cc(S(=O)(=O)n2c(SCC(=O)Nc3ccc(S(N)(=O)=O)cc3Cl)nc3ccccc32)c1,20
13,Cc1cc(C)cc(S(=O)(=O)n2c(=S)[nH]c3ccc(Cl)cc32)c1,50

# System: not listed separately
# Assay: Cytotoxicity against human MT4 cells assessed as cell viability
# Assay type: cell-based
# Conditions: not given
# How it was run: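 Uninfected MT-4 cells run in parallel with the antiviral assay. CC50 = concentration reducing MT-4 cell viability by 50%.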
row,SMILES,CC50 [µM]
1,Cc1cc(C)cc(S(=O)(=O)n2c(SCC(=O)Nc3ccccc3Br)nc3ccc(Cl)cc32)c1,145
2,Cc1ccnc2c1NC(=O)c1cccnc1N2C1CC1 [NEVIRAPINE],> 15
3,O=C1Nc2ccc(Cl)cc2[C@@](C#CC2CC2)(C(F)(F)F)O1 [EFAVIRENZ],> 6.34
4,COC(=O)c1ccc(NC(=O)CSc2nc3ccc(Cl)cc3n2Cc2cc(C)cc(C)c2)c(Cl)c1,105
5,Cc1cc(C)cc(S(=O)(=O)n2c(SCC(=O)Nc3ccccc3[N+](=O)[O-])nc3ccccc32)c1,≥ 26.1
6,Cc1cc(C)cc(Cn2c(SCC(=O)Nc3ccc(S(C)(=O)=O)cc3Cl)nc3ccccc32)c1,106
7,COC(=O)c1ccc(NC(=O)CSc2nc3ccccc3n2Cc2cc(C)cc(C)c2)c(Cl)c1,191
8,COC(=O)c1ccc(NC(=O)CSc2nc3ccc(Cl)cc3n2S(=O)(=O)c2cc(C)cc(C)c2)c(Cl)c1,≥ 130
9,Cc1cc(C)cc(Cn2c(SCC(=O)Nc3ccc(S(N)(=O)=O)cc3Cl)nc3ccccc32)c1,111
10,Cc1cc(C)cc(Cn2c(SCC(=O)Nc3ccccc3Cl)nc3ccc(Cl)cc32)c1,141
11,Cc1cc(C)cc(Cn2c(SCC(=O)Nc3ccccc3Br)nc3ccc(Cl)cc32)c1,174
12,Cc1cc(C)cc(S(=O)(=O)n2c(SCC(=O)Nc3ccc(S(N)(=O)=O)cc3Cl)nc3ccccc32)c1,25.6
13,Cc1cc(C)cc(S(=O)(=O)n2c(=S)[nH]c3ccc(Cl)cc32)c1,93.1

# System: not listed separately
# Assay: Selectivity index, ratio of CC50 for human MT4 cells to EC50 for HIV-1 3B
# Assay type: toxicity, cell-based
# Conditions: read-out: Ratio CC50/EC50
# How it was run: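 Calculated as CC50/EC50, both from MT-4 cells: CC50 from the parallel viability assay, EC50 from the 5-day HIV-1 IIIB cytopathicity assay.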
row,SMILES,selectivity ratio
1,Cc1cc(C)cc(Cn2c(=S)[nH]c3ccc(Cl)cc32)c1,4
2,Cc1cc(C)cc(S(=O)(=O)n2c(SCC(=O)Nc3ccccc3Br)nc3ccc(Cl)cc32)c1,37
3,COC(=O)c1ccc(NC(=O)CSc2nc3ccc(Cl)cc3n2Cc2cc(C)cc(C)c2)c(Cl)c1,< 1
4,Cc1cc(C)cc(S(=O)(=O)n2c(SCC(=O)Nc3ccccc3[N+](=O)[O-])nc3ccccc32)c1,≥ 652
5,Cc1cc(C)cc(Cn2c(SCC(=O)Nc3ccc(S(C)(=O)=O)cc3Cl)nc3ccccc32)c1,196
6,COC(=O)c1ccc(NC(=O)CSc2nc3ccccc3n2Cc2cc(C)cc(C)c2)c(Cl)c1,32
7,COC(=O)c1ccc(NC(=O)CSc2nc3ccc(Cl)cc3n2S(=O)(=O)c2cc(C)cc(C)c2)c(Cl)c1,≥ 27
8,Cc1cc(C)cc(Cn2c(SCC(=O)Nc3ccc(S(N)(=O)=O)cc3Cl)nc3ccccc32)c1,530
9,Cc1cc(C)cc(Cn2c(SCC(=O)Nc3ccccc3Cl)nc3ccc(Cl)cc32)c1,7
10,Cc1cc(C)cc(Cn2c(SCC(=O)Nc3ccccc3Br)nc3ccc(Cl)cc32)c1,5
11,Cc1cc(C)cc(S(=O)(=O)n2c(SCC(=O)Nc3ccccc3Br)nc3ccccc32)c1,≥ 3930
12,Cc1cc(C)cc(S(=O)(=O)n2c(SCC(=O)Nc3ccc(S(N)(=O)=O)cc3Cl)nc3ccccc32)c1,1280
13,Cc1cc(C)cc(S(=O)(=O)n2c(=S)[nH]c3ccc(Cl)cc32)c1,1860

# System: Human immunodeficiency virus 2
# Assay: Antiviral activity against HIV-2 ROD
# Assay type: functional, organism-based
# Conditions: ISOLATE ROD
row,SMILES,Activity
1,Cc1cc(C)cc(Cn2c(=S)[nH]c3ccc(Cl)cc32)c1,inactive
2,Cc1cc(C)cc(S(=O)(=O)n2c(SCC(=O)Nc3ccccc3Br)nc3ccc(Cl)cc32)c1,inactive
3,COC(=O)c1ccc(NC(=O)CSc2nc3ccc(Cl)cc3n2Cc2cc(C)cc(C)c2)c(Cl)c1,inactive
4,Cc1cc(C)cc(S(=O)(=O)n2c(SCC(=O)Nc3ccccc3[N+](=O)[O-])nc3ccccc32)c1,inactive
5,Cc1cc(C)cc(Cn2c(SCC(=O)Nc3ccc(S(C)(=O)=O)cc3Cl)nc3ccccc32)c1,inactive
6,COC(=O)c1ccc(NC(=O)CSc2nc3ccccc3n2Cc2cc(C)cc(C)c2)c(Cl)c1,inactive
7,COC(=O)c1ccc(NC(=O)CSc2nc3ccc(Cl)cc3n2S(=O)(=O)c2cc(C)cc(C)c2)c(Cl)c1,inactive
8,Cc1cc(C)cc(Cn2c(SCC(=O)Nc3ccc(S(N)(=O)=O)cc3Cl)nc3ccccc32)c1,inactive
9,Cc1cc(C)cc(Cn2c(SCC(=O)Nc3ccccc3Cl)nc3ccc(Cl)cc32)c1,inactive
10,Cc1cc(C)cc(Cn2c(SCC(=O)Nc3ccccc3Br)nc3ccc(Cl)cc32)c1,inactive
11,Cc1cc(C)cc(S(=O)(=O)n2c(SCC(=O)Nc3ccccc3Br)nc3ccccc32)c1,inactive
12,Cc1cc(C)cc(S(=O)(=O)n2c(SCC(=O)Nc3ccc(S(N)(=O)=O)cc3Cl)nc3ccccc32)c1,inactive
13,Cc1cc(C)cc(S(=O)(=O)n2c(=S)[nH]c3ccc(Cl)cc32)c1,inactive
